Reference: ChEMBL document CHEMBL4261600 (Eur J Med Chem, 2018)
Activity calls are given as the source filed them.

How the values were obtained:
[1] = tested on: MV4-11; assay: Induction of apoptosis in human MV4-11 cells assessed as decrease in BCL-2 level up to 3 uM after 2 hrs by immunoblotting analysis; format: functional, cell-based
[2] = AUC (0 to t) in mouse at 3 mg/kg, iv by LC-MS/MS analysis; format: ADME, organism-based; settings: in vivo
Procedure, shortened: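 Non-compartmental PK. Male SD rats 190-210 g, mice and beagle dogs acclimatized one week, fasted 12 h with water, split into iv and po groups (mice 48, rats 6, dogs 6). iv 3/3/2 mg/kg (mice/rats/dogs); po 10/20/10 mg/kg; vehicle DMSO in 5% glucose water. Blood at 2 or 5 to 720 min; plasma protein-precipitated with methanol, caffeine internal standard, LC-MS/MS.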

[3] = MRT (0 to infinity) in beagle dog at 2 mg/kg, iv by LC-MS/MS analysis; format: ADME, organism-based, Canis lupus familiaris; settings: in vivo
[4] = tested on: Canis familiaris; assay: Oral bioavailability in beagle dog at 10 mg/kg by LC-MS/MS analysis; format: ADME, organism-based, Canis lupus familiaris; settings: in vivo
[5] = biological target: Calcium/calmodulin-dependent protein kinase type II subunit gamma (Homo sapiens) (UniProt Q13555); assay: Binding affinity to wild-type human partial length CAMK2G (R9 to A303 residues) expressed in bacterial expression system assessed as remaining unbound target protein level at 1000 nM by Kinomescan method relative to control
Procedure, shortened: (§1)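 KINOMEscan competition binding profile across a panel of 468 kinases and mutants, with the inhibitor tested at a single concentration of 1 μM. Binding is reported as percent of control, meaning signal relative to a DMSO control.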

[6] = biological target: Cyclin-dependent kinase 9 (Homo sapiens, UniProt P50750); assay: Binding affinity to wild-type human full length CDK9 (M1 to F372 residues) expressed in bacterial expression system assessed as remaining unbound target protein level at 1000 nM by Kinomescan method relative to control
Procedure, shortened: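 KINOMEscan competition binding panel run at 1 μM inhibitor; binding reported as percent of DMSO control (remaining target bound versus vehicle).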

[7] = tested on: Epidermal growth factor receptor (Homo sapiens), P00533 [UNDEFINED MUTATION]; assay: Binding affinity to human partial length EGFR L747-S752del/P753S mutant expressed in bacterial expression system assessed as remaining unbound target protein level at 1000 nM by Kinomescan method relative to control
Procedure, shortened: (§2)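 KINOMEscan competition-binding profiling across the panel of 468 kinases and mutants, with inhibitor tested at 1 μM. Binding is expressed as percent of control, with DMSO as the reference control.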

[8] = biological target: Mitogen-activated protein kinase 6 (Homo sapiens) (UniProt Q16659); assay: Binding affinity to wild-type human partial length ERK3 (M1 to P413 residues) expressed in bacterial expression system assessed as remaining unbound target protein level at 1000 nM by Kinomescan method relative to control
[9] = biological target: Tyrosine-protein kinase Fer (Homo sapiens) (UniProt P16591); assay: Binding affinity to wild-type human partial length FER (S542 to T822 residues) expressed in bacterial expression system assessed as remaining unbound target protein level at 1000 nM by Kinomescan method relative to control
[10] = biological target: Homeodomain-interacting protein kinase 2 (Homo sapiens) (UniProt Q9H2X6); assay: Binding affinity to wild-type human partial length HIPK2 (M153 to S564 residues) expressed in mammalian expression system assessed as remaining unbound target protein level at 1000 nM by Kinomescan method relative to control
Procedure, shortened: (§3)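 KINOMEscan binding panel of 468 kinases/mutants. Inhibitor was tested at a single concentration of 1 μM. Binding is reported as percent of control, defined relative to a DMSO control.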

[11] = biological target: Tyrosine-protein kinase JAK1 (Homo sapiens) (UniProt P23458); assay: Binding affinity to wild-type human partial length JAK1 JH2 pseudokinase domain (R537 to D855 residues) expressed in mammalian expression system assessed as remaining unbound target protein level at 1000 nM by Kinomescan method relative to control; procedure, shortened: as §3
[12] = biological target: Dual specificity mitogen-activated protein kinase kinase 5 (Homo sapiens) (UniProt Q13163); assay: Binding affinity to wild-type human partial length MEK5 (L98 to P448 residues) expressed in mammalian expression system assessed as remaining unbound target protein level at 1000 nM by Kinomescan method relative to control; procedure, shortened: as §3
[13] = biological target: Serine/threonine-protein kinase 4 (Homo sapiens) (UniProt Q13043); assay: Binding affinity to wild-type human full length MST1 (M1 to F487 residues) expressed in bacterial expression system assessed as remaining unbound target protein level at 1000 nM by Kinomescan method relative to control; procedure, shortened: as §1
[14] = biological target: Serine/threonine-protein kinase NIM1 (Homo sapiens) (UniProt Q8IY84); assay: Binding affinity to wild-type human partial length NIM1 (Q44 to N355 residues) expressed in mammalian expression system assessed as remaining unbound target protein level at 1000 nM by Kinomescan method relative to control
[15] = biological target: Mitogen-activated protein kinase 14 (Homo sapiens) (UniProt Q16539); assay: Binding affinity to wild-type human full length p38-alpha (M1 to S360 residues) expressed in bacterial expression system assessed as remaining unbound target protein level at 1000 nM by Kinomescan method relative to control
Procedure, shortened: (§4)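 Profiled in a KINOMEscan binding panel with the inhibitor at a single concentration of 1 μM. Binding to each kinase was read out as percent of control, relative to a DMSO control. Strong binders were defined as those with a percent control value below 1.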

[16] = tested on: Phosphatidylinositol 4,5-bisphosphate 3-kinase catalytic subunit alpha isoform (Homo sapiens), P42336 [Q546K]; assay: Binding affinity to human partial length PIK3CA Q546K mutant (R108 to N1068 residues) expressed in mammalian expression system assessed as remaining unbound target protein level at 1000 nM by Kinomescan method relative to control; procedure, shortened: as §2
[17] = biological target: Protein-tyrosine kinase 2-beta (Homo sapiens) (UniProt Q14289); assay: Binding affinity to wild-type human full length PYK2 (M1 to E967 residues) expressed in bacterial expression system assessed as remaining unbound target protein level at 1000 nM by Kinomescan method relative to control; procedure, shortened: as §4
[18] = biological target: RAF proto-oncogene serine/threonine-protein kinase (Homo sapiens) (UniProt P04049); assay: Binding affinity to wild-type human partial length RAF1 (I330 to T640 residues) expressed in bacterial expression system assessed as remaining unbound target protein level at 1000 nM by Kinomescan method relative to control
[19] = biological target: Serine/threonine-protein kinase RIO1 (Homo sapiens) (UniProt Q9BRS2); assay: Binding affinity to wild-type human full length RIOK1 (M1 to K568 residues) expressed in bacterial expression system assessed as remaining unbound target protein level at 1000 nM by Kinomescan method relative to control; procedure, shortened: as §4
[20] = biological target: TGF-beta receptor type-2 (Homo sapiens) (UniProt P37173); assay: Binding affinity to wild-type human partial length TGFBR2 (I218 to K567 residues) expressed in bacterial expression system assessed as remaining unbound target protein level at 1000 nM by Kinomescan method relative to control
[21] = biological target: Serine/threonine-protein kinase WNK3 (Homo sapiens) (UniProt Q9BYP7); assay: Binding affinity to wild-type human partial length WNK3 (M1 to D434 residues) expressed in mammalian expression system assessed as remaining unbound target protein level at 1000 nM by Kinomescan method relative to control

Sequence of Homeodomain-interacting protein kinase 2 (Homo sapiens) (Q9H2X6 whole entry, looked up, the tested form may be a part): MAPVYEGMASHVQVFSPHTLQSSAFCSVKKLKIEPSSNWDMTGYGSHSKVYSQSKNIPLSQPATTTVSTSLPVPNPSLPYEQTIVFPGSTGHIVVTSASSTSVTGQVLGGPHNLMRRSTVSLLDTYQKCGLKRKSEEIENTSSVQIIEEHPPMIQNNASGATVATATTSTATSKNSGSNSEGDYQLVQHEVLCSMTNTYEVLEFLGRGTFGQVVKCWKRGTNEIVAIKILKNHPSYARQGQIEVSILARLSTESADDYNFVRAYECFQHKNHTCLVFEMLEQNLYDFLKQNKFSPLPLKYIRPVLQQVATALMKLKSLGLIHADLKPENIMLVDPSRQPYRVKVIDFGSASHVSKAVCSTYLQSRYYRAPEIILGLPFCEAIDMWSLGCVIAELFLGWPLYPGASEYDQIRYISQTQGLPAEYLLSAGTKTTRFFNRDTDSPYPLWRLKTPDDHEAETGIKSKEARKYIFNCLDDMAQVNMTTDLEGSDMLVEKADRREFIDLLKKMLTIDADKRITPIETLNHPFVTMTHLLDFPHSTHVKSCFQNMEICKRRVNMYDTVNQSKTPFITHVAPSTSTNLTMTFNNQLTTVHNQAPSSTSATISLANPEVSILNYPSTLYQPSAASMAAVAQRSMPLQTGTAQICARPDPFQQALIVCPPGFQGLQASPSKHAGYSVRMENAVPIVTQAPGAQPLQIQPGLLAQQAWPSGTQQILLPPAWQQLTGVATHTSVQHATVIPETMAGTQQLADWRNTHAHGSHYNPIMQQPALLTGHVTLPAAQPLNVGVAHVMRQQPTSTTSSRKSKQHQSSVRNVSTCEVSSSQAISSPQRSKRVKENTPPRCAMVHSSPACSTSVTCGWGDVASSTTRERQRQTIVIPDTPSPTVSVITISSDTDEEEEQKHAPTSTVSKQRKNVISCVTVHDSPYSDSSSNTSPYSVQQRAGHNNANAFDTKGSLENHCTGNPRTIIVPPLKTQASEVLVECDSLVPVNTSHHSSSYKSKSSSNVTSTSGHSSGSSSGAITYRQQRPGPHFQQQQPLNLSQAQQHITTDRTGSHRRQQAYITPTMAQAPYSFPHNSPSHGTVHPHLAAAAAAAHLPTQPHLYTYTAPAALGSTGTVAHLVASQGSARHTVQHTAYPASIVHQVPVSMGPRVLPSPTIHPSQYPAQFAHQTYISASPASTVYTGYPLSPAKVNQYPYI
Sequence of Phosphatidylinositol 4,5-bisphosphate 3-kinase catalytic subunit alpha isoform (Homo sapiens), P42336 [Q546K] (P42336 whole entry Q546K, the tested form may be a part, canonical isoform): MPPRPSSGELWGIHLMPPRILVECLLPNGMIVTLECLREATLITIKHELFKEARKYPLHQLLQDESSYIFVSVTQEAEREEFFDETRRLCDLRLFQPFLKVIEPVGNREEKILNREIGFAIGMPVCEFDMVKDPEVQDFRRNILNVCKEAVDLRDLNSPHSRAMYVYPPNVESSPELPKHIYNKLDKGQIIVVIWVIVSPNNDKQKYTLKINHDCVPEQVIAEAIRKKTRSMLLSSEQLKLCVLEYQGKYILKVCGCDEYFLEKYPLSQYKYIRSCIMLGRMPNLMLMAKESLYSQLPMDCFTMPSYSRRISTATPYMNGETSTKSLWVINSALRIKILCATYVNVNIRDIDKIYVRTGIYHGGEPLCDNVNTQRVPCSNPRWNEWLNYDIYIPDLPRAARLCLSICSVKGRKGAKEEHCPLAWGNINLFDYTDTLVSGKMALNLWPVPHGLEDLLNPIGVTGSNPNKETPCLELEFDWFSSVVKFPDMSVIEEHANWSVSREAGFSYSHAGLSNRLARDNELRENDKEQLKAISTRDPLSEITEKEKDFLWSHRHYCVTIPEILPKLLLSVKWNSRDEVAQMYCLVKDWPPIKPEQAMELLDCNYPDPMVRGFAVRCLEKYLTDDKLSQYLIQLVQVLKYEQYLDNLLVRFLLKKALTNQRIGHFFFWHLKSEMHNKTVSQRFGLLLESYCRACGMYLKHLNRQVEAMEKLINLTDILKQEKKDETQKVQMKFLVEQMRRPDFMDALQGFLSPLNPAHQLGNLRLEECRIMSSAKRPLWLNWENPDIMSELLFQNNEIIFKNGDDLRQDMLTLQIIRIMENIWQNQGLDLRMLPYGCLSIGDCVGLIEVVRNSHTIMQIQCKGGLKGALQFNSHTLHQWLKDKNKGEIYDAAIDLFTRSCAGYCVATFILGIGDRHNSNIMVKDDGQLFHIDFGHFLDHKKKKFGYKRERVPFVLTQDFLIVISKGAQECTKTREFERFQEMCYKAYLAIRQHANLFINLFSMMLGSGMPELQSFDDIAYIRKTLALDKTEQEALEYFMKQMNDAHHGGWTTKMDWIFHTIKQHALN
Sequence of Tyrosine-protein kinase JAK1 (Homo sapiens) (P23458 whole entry, the tested form may be a part): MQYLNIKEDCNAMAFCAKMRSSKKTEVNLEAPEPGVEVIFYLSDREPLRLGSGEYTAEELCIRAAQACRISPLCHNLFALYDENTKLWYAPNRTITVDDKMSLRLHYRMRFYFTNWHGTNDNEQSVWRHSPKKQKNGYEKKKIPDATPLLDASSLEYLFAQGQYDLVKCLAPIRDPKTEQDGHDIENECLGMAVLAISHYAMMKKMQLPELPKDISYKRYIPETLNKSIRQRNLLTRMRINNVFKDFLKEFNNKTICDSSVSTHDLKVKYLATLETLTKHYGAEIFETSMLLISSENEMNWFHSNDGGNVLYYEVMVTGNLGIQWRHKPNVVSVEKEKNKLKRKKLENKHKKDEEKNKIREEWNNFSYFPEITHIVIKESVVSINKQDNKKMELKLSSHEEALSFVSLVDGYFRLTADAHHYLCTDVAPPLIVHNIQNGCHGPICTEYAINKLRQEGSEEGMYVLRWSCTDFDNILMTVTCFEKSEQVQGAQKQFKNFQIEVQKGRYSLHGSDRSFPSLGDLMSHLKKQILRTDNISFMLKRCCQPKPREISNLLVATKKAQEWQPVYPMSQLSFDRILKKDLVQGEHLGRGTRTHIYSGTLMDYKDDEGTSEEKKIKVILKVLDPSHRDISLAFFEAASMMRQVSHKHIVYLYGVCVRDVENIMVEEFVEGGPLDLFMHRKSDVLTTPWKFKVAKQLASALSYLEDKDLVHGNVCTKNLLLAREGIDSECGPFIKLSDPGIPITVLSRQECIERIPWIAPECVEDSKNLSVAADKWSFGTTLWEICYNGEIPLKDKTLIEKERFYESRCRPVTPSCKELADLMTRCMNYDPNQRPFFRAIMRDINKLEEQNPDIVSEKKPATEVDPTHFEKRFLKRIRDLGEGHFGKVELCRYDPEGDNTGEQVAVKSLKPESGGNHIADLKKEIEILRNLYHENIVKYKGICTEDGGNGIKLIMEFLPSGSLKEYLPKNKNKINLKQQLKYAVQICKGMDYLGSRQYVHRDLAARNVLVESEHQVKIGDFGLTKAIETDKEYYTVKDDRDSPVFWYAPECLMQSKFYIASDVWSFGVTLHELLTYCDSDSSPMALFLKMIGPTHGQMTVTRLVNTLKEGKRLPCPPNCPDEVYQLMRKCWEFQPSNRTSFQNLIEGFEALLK
Sequence of Mitogen-activated protein kinase 6 (Homo sapiens) (Q16659 whole entry, the tested form may be a part): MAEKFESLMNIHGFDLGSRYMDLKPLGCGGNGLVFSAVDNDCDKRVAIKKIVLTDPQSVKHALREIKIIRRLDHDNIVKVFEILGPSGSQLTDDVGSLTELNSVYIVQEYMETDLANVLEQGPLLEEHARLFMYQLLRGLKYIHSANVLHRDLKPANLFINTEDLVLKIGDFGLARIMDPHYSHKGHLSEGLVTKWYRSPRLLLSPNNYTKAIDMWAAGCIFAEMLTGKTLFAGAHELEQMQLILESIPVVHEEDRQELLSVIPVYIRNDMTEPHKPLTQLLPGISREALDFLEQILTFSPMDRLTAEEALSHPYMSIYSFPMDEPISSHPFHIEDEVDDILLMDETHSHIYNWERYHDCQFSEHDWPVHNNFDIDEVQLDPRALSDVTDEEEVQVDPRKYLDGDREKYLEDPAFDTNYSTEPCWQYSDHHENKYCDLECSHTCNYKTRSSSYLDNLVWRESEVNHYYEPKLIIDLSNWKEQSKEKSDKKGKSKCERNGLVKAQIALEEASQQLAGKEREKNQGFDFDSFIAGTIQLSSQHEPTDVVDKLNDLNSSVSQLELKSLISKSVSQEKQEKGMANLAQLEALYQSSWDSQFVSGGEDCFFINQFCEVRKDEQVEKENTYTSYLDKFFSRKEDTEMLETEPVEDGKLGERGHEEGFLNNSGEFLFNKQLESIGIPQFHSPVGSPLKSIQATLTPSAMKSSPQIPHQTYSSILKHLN
Sequence of Serine/threonine-protein kinase RIO1 (Homo sapiens) (Q9BRS2 whole entry, the tested form may be a part): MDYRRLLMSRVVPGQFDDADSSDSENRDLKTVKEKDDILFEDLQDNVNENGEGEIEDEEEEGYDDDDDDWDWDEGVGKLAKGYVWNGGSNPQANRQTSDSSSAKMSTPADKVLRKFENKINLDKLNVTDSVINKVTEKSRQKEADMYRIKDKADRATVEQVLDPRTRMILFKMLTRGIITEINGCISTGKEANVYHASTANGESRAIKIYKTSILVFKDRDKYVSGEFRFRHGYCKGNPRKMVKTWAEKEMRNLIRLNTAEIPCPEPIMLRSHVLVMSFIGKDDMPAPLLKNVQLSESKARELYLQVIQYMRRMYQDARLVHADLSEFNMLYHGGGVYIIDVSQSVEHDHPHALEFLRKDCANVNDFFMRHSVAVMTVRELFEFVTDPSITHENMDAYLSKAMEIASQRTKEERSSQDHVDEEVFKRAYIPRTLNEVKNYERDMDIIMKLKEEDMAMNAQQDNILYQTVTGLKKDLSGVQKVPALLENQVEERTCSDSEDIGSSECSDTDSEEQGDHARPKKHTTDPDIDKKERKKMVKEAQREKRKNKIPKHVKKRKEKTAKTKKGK
Sequence of Mitogen-activated protein kinase 14 (Homo sapiens) (Q16539 whole entry, the tested form may be a part): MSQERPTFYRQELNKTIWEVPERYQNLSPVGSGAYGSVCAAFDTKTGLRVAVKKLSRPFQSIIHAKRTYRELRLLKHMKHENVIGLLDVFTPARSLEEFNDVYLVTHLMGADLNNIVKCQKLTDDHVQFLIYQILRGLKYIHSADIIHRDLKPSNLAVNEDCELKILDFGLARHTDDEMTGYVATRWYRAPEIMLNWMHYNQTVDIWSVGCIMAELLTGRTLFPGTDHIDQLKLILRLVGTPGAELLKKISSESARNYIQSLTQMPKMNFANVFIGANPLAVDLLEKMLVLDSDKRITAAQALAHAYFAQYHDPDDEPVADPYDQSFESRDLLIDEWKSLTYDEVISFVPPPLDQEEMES

Compound: COCCN[C@H]1CC[C@H](Nc2cc(-c3csc(NCC4(C#N)CCOCC4)n3)c(Cl)cn2)CC1
- Activity [1]: inactive
- AUC(0-t) [2]: 393 ng·h/mL
- MRT inf [3]: 20.4 h
- F [4]: 39.15%
- Activity [5]: 99%
- Activity [6]: 0.9%
- Activity [7]: 79%
- Activity [8]: 88%
- Activity [9]: 88%
- Activity [10]: 74%
- Activity [11]: 57%
- Activity [12]: 81%
- Activity [13]: 99%
- Activity [14]: 96%
- Activity [15]: 98%
- Activity [16]: 88%
- Activity [17]: 90%
- Activity [18]: 100%
- Activity [19]: 79%
- Activity [20]: 100%
- Activity [21]: 97%
